Shown are actives, neighbours in structure and some others; about 2.2% of the full set was active somewhere.
Granule exo inh – blocks lytic granule exocytosis; TALL-104 LAMP-1 surface exposure, flow cytometry; cells stimulated with thapsigargin and PMA; inhibition, % at 10 µM; actives 0.66% (n = 360,000); AID 651702;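 active = inhibition above about 55%, limit read from the data; inconclusive = no clear call, values can overlap the other calls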
HNF4A DNA FP – change in binding of human HNF4 alpha to DNA | P41235 | HNF4a-FITC DNA binding, fluorescence polarization, 1 h | activity change, % at 10 µM | actives 0.3% (n = 360,000); in the data active = activity change above about 30%, passing the limit was not always enough
Myeloid diff 2 – promotes myeloid progenitor differentiation; ER-HoxA9 myeloid progenitors, lysozyme-GFP differentiation, flow cytometry; calls only at 10 µM; actives 1% (n = 360,000);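 active = normalized GFP-positive differentiation at or above the plate's own cutoff, the solvent-only control mean plus 3 SD; inconclusive = no clear call, values can overlap the other calls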;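 also: cells exposed to compound for four days before flow analysis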
CSN deneddyl inh – inhibitors of human CSN-mediated cullin deneddylation; actives 0.38% (n = 360,000); Purified CSN, SCF-Nedd8-OG deneddylation, fluorescence polarization; inhibition, % at 12.5 µM;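 active = pattern-corrected inhibition above about 35%, with an unprinted fluorescence ratio check between 0.5 and 1.5, limit read from the data, passing the limit was not always enough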;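 also: 0% = enzyme with substrate and 100% = substrate without enzyme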
Target sequence (Q92905 whole entry, looked up, one chain of several): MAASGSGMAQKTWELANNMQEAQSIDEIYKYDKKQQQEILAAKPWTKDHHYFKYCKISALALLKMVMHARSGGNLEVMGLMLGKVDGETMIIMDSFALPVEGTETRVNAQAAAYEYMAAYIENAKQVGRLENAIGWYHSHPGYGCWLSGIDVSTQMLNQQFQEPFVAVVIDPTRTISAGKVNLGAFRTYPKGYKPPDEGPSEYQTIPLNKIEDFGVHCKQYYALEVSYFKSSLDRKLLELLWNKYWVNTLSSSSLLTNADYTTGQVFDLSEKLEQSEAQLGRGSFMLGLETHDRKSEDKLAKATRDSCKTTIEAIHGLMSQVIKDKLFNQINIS
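Test system: purified human Csn5 enzyme expressed in HEK293T cells. Amount: 0.24 nM enzyme. Reagent: SCFSkp2-Nedd8OG substrate at 10 nM final. Schedule: 90 min incubation of compound, enzyme and substrate at room temperature. Detection: fluorescence polarization. Read-out: % inhibition of substrate cleavage by Csn5.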
Exocytosis CP01 – blocks lytic granule exocytosis; actives 11% (n = 1,500); inhibition, % at 10 µM; AID 651954; shares compounds with Granule exo inh; TALL-104 cells, LAMP-1 externalization, flow cytometry; stimulated with PMA plus thapsigargin; in the data active = inhibition above about 60%;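 also: 0% = stimulated vehicle wells and 100% = unstimulated wells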
Starred values were filed as active, the others as inactive; i = inactive; ? = inconclusive; nt = no result given.

SMILES | Granule exo inh | HNF4A DNA FP | Myeloid diff 2 | CSN deneddyl inh | Exocytosis CP01
CC1CCN(c2nc(-c3ccccc3O)nc3ccccc23)CC1 | 59.0* | 0.7 | i | 1.8 | -15.1
O=C(c1cnn2c(C(F)(F)F)cc(-c3ccc4c(c3)OCO4)nc12)N1CCCCC1 | -0.3 | -2.1 | i | -3.5 | nt
Cc1ccc(Br)cc1S(=O)(=O)N1CCN(c2ccccc2)CC1 | 66.3* | -1.5 | i | 1.0 | -1.1
CSc1cccc(NC(=O)c2cccc3cccnc23)c1 | 81.8* | 0.6 | i | 0.9 | -14.3
Cc1cc(C(=O)CSc2nc3ccccc3[nH]2)c(C)n1CC1CCCO1 (centres undefined) | 89.6* | -2.0 | i | 0.0 | 76.8*
COC(=O)[C@H](Cc1c[nH]c2ccccc12)NC(=O)Cc1c[nH]c2ccccc12 | 65.6* | 0.2 | i | 1.1 | -11.7
Cc1ccc(NC(=O)Cn2ncn3c(cc4ccccc43)c2=O)cc1F | 106.0* | 2.0 | i | 1.6 | -14.6
COc1ccc(C(CNS(=O)(=O)c2cccc(F)c2)N2CCCC2)cc1 (centres undefined) | 8.9 | 3.2 | i | 0.0 | nt
CC1(C)Cc2c(sc(NC(=O)c3ccc(S(=O)(=O)N4CCCCCC4)cc3)c2C#N)C(C)(C)N1 | 0.8 | -0.1 | i | 5.4 | nt
CCN1CCN(c2ccc(S(=O)(=O)N3CCCCC3)cc2NC(=O)/C=C/c2ccc(OC)c(OC)c2)CC1 | 16.8 | -2.5 | i | 3.3 | nt
COc1ccc(C(=O)NCCN(C)C)c2nc3ccccc3cc12 | 73.2* | -30.9 | nt | -9.4 | -12.9
Cc1ccc(-c2nc(=S)c3c(n2Cc2ccco2)CCCC3)cc1 | 6.6 | 0.1 | i | 14.9 | nt
Cc1cc(SCC(=O)NC2CCCCC2)nc2ccccc12 | 97.7* | 1.6 | ? | -0.8 | -13.8
CCOC(=O)N1CCN(C(=O)COC(=O)c2ccc(S(=O)(=O)N(CC)CC)cc2)CC1 | 5.6 | 1.4 | i | 3.7 | nt
N#Cc1nc(COc2ccccc2Cl)oc1NCc1ccc(F)cc1 | 59.0* | 0.9 | i | 6.1 | -13.7
CCOC(=O)c1c(NC(C)=O)sc2c(OCC(O)CN(CC)CC)c(Br)ccc12 (centres undefined) | 67.8* | 2.3 | i | 2.8 | 71.3*
COc1ccc(-c2nnc(SCC(=O)N(C)C3CCS(=O)(=O)C3)n2C(C)C)cc1 (centres undefined) | 1.0 | 3.4 | i | -1.1 | nt
CCOC(=O)C1=C(COC(=O)CSc2ccc(C)cc2)NC(=O)NC1C (centres undefined) | -0.1 | 1.1 | i | -2.0 | nt
Cc1c([N+](=O)[O-])c(C(=O)NC2CCCCC2)nn1C | -2.6 | -0.8 | i | -3.4 | nt
CCOC(=O)C1CCN(S(=O)(=O)c2ccc(OC)c(C(=O)N3CCCCC3)c2)CC1 | 5.5 | -3.7 | i | 0.2 | nt
O=C(N/C(=C/c1cccc([N+](=O)[O-])c1)C(=O)N1CCCCCC1)c1ccco1 | 6.8 | 3.1 | i | 0.8 | nt
O=C(c1cccnc1)N1CCCC(Nc2ccc(F)cc2)C1 (centres undefined) | 0.7 | -1.2 | i | -1.4 | nt
CCc1ccc2nc(N(CCCN(C)C)C(=O)c3ccc(S(=O)(=O)N4CCCc5ccccc54)cc3)sc2c1 | 56.5* | 6.6 | i | 2.0 | 23.5
CC(C)(C)c1cc(CP(=O)(c2ccccc2)c2ccccc2)cc(C(C)(C)C)c1O | 57.2* | 0.6 | i | -2.0 | -11.9
CCOC(=O)N1CCN(C(=O)c2ccccc2N(Cc2ccccc2)S(=O)(=O)c2ccccc2)CC1 | 79.3* | 1.3 | i | -0.7 | -3.3
SMILES | Granule exo inh | HNF4A DNA FP | Myeloid diff 2 | CSN deneddyl inh | Exocytosis CP01
CN(C)C(=O)c1c(NC(=O)c2ccccc2)sc2c1CCC2 | -11.3 | 2.1 | i | 1.8 | nt
CCN(CC(=O)Nc1ccc(NC(C)=O)cc1)CC(=O)Nc1cc(C)on1 | -4.8 | 3.5 | i | 2.2 | nt
Cc1cccc(CN2CCC(C(=O)Nc3cccc(-c4cccc(F)c4)c3)CC2)n1 | 61.8* | 2.5 | i | -0.9 | -8.2
COCCNC(=O)C1Cc2cc(S(=O)(=O)N3CCCC3)ccc2N1C(C)=O (centres undefined) | 4.1 | 3.6 | i | 3.8 | nt
CN(C(=O)CCS(=O)(=O)c1cc2c(cc1Cl)NC(=O)CO2)C1CCCCC1 | -0.4 | 8.0 | i | 0.6 | nt
NC(=S)Nc1ccc(S(=O)(=O)c2ccc(NC(N)=S)cc2)cc1 | -4.0 | 0.8 | i | 1.1 | nt
CCN(CC)CCCC(C)NC(=O)c1c(NC(=O)c2ccccc2)sc2c1CCCC2 (centres undefined) | 77.8* | 4.6 | i | -1.0 | -2.6
CCCN(CC(=O)Nc1ccccc1C)C(=O)CCCOc1ccc(Br)cc1 | -0.1 | 0.3 | i | 2.8 | nt
CSc1scc2c1-c1nc(SCC(=O)C(C)(C)C)ncc1CC2 | 73.8* | -7.2 | i | 6.9 | -11.2
Cc1cc(O)c(-c2cc(O)c(C)cc2O)cc1O | 102.3* | -0.1 | i | 1.0 | 22.8
Cc1c(N2C(=O)/C(=C/c3ccccc3)SC2=S)c(=O)n(-c2ccccc2)n1C | 0.8 | 2.6 | i | -4.4 | nt
COc1ccc(CNC(=O)Cc2c(C(=O)O)[nH]c3ccccc23)cc1 | -0.3 | -2.6 | i | -1.2 | nt
CCN(Cc1ccc(OC)c(COC)c1)CC1CCCN(CCc2cccc(F)c2)C1 (centres undefined) | 67.9* | -0.7 | i | 3.8 | -11.7
C[C@H](c1ccccc1)N1C[C@@H](COCc2ccccc2)Oc2cc(N3CC[C@@H](N(C)C)C3)ccc2S1(=O)=O | 63.0* | 11.0 | i | 0.1 | 12.6
Nc1c(N(CCC2=CCCCC2)C(=O)C2CC2)c(=O)[nH]c(=O)n1Cc1ccccc1 | 10.7 | 1.5 | i | -4.8 | nt
CN1CCN(C(=O)/C(=C/c2cn(S(=O)(=O)N(C)C)c3ccccc23)NC(=O)c2ccccc2F)CC1 | -11.3 | 2.4 | i | 0.8 | nt
Cc1cc(=O)oc2cc(OCC(=O)Nc3ccccc3C(=O)O)ccc12 | 12.6 | 0.8 | i | -0.9 | nt
Cc1cc(Nc2cccc(Cl)c2)nc(-c2ccccc2O)n1 | 55.8* | -2.0 | i | 5.7 | -4.3
CCN(Cc1ccc(C#CCCO)cc1)CC1CCCN(CCc2cccc(F)c2)C1 (centres undefined) | 88.2* | -0.5 | i | 1.2 | -10.5
CCN(CCCNC(=O)CNC(=O)c1nn(-c2ccc(OC)cc2)c(=O)c2ccccc12)c1cccc(C)c1 | 32.7 | -3.2 | i | 6.6 | nt
Cc1ccc2oc(C(=O)N(C)Cc3ccc(C)o3)c(C)c2c1 | 80.8* | -0.7 | i | 2.7 | 24.3
Cc1ccc2c(c1)C(=C(C#N)C#N)C(=O)N2CCN1CCOCC1 | -5.2 | -1.1 | i | 1.0 | nt
COC(=O)C(NC(=O)CNS(=O)(=O)c1ccc(Br)cc1)c1ccccc1 (centres undefined) | 62.0* | -4.0 | i | -3.5 | -4.7
O=C(COC(=O)c1ccco1)NC1CCCC1 | 71.6* | -2.6 | i | 5.9 | -13.2
CCOc1cccc(CN2CCCC(C(=O)c3cc(Cl)ccc3OC)C2)c1O (centres undefined) | 79.9* | -0.7 | i | 3.7 | -9.3
Cc1cc(C(F)(F)F)nc(SCCN2CCCCC2)c1C#N | -0.5 | -0.2 | i | 5.3 | nt
